Assay results published in ChEMBL document CHEMBL3526048, “In vitro metabolism of rivoglitazone, a novel peroxisome proliferator-activated receptor γ agonist, in rat, monkey, and human liver microsomes and freshly isolated hepatocytes” (Drug Metab Dispos, 2011).

Columns and labels:
Cytochrome P450 2C19 [1] = biological target: T1, Cytochrome P450 2C19 (Homo sapiens, UniProt P33261); experiment: Activity of human CYP2C19 expressed in microsomes isolated from baculovirus infected insect cell assessed as enzyme-mediated (2S,3S,4S,5R,6R)-3,4,5-trihydroxy-6-(5-(4-((6-methoxy-1-methyl-1H-benzo[d]imidazol-2-yl)methoxy)benzyl)-2,4-dioxothiazolidin-3-yl)tetrahydro-2H-pyran-2-carboxylic acid formation at 20 uM after 2 hrs by radio-HPLC/LC-MS/MS analysis in presence of UDPGA and UDPGA/SAM; assay type: ADME
[2] = biological target: T2, UDP-glucuronosyltransferase 2B7 (Homo sapiens, UniProt P16662); experiment: Activity of human UGT2B7 expressed in microsomes isolated from baculovirus infected insect cell assessed as enzyme-mediated 3-(4-((6-methoxy-1-methyl-1H-benzo[d]imidazol-2-yl)methoxy)phenyl)-2-(methylsulfinyl)propanamide formation at 20 uM after 4 hrs by radio-HPLC/LC-MS/MS analysis in presence of NADPH-generating system/SAM; assay type: ADME
T2 sequence (P16662 whole entry): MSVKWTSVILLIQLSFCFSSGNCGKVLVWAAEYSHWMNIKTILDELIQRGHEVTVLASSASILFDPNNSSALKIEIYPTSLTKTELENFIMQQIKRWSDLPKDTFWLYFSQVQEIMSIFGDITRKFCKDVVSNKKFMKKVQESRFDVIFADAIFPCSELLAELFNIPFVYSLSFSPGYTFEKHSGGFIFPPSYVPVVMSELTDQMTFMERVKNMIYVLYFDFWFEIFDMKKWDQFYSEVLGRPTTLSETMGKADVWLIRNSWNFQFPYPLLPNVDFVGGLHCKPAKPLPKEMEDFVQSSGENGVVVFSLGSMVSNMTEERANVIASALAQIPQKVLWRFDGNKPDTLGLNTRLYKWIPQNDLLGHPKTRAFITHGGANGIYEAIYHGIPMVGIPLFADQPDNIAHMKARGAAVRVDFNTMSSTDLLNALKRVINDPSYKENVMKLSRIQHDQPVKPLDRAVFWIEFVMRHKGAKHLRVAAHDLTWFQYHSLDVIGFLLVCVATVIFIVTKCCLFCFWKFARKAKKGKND

Cytochrome P450 3A4 [3] = biological target: T3, Cytochrome P450 3A4 (Homo sapiens, UniProt P08684); experiment: Activity of human CYP3A4 expressed in microsomes isolated from baculovirus infected insect cell assessed as enzyme-mediated 2-mercapto-3-(4-((6-methoxy-1-methyl-1H-benzo[d]imidazol-2-yl)methoxy)phenyl)propanoic acid formation at 20 uM after 2 hrs by radio-HPLC/LC-MS/MS analysis in presence of NADPH-generating system; assay type: ADME
Method in brief: (§1)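 Baculovirus-insect-cell microsomes expressing the human CYP (1 mg/ml protein) were incubated with [14C]rivoglitazone (20 μM) in 50 mM potassium phosphate (pH 7.4) or 100 mM Tris-HCl (pH 7.5) with an NADPH-generating system (2 mM NADP+, 20 mM glucose 6-phosphate, 2 units/ml G6PDH, 10 mM MgCl2) for 2 h at 37°C. Insect-cell control supersomes served as the control. Reactions were stopped with acetonitrile, and the concentrated supernatants were analysed by radio-HPLC, LC-MS and LC-MS/MS.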

[4] = Drug metabolism in cynomolgus monkey liver microsomes assessed as formation of 2-mercapto-3-(4-((6-methoxy-1-methyl-1H-benzo[d]imidazol-2-yl)methoxy)phenyl)propanoic acid at 20 uM after 2 to 4 hrs by radio-HPLC/LC-MS/MS analysis in presence of UDPGA, UDPGA/SAM and NADPH-generating system; assay type: ADME, Macaca fascicularis
Cytochrome P450 2C8 = biological target: T4, Cytochrome P450 2C8 (Homo sapiens, UniProt P10632); experiment: (§2) Activity of human CYP2C8 expressed in microsomes isolated from baculovirus infected insect cell assessed as enzyme-mediated 3-(4-((6-methoxy-1-methyl-1H-benzo[d]imidazol-2-yl)methoxy)phenyl)-2-(methylthio)propanoic acid formation at 20 uM after 2 hrs by radio-HPLC/LC-MS/MS analysis in presence of NADPH-generating system/SAM and UDPGA/SAM; assay type: ADME
T4 sequence (P10632 whole entry): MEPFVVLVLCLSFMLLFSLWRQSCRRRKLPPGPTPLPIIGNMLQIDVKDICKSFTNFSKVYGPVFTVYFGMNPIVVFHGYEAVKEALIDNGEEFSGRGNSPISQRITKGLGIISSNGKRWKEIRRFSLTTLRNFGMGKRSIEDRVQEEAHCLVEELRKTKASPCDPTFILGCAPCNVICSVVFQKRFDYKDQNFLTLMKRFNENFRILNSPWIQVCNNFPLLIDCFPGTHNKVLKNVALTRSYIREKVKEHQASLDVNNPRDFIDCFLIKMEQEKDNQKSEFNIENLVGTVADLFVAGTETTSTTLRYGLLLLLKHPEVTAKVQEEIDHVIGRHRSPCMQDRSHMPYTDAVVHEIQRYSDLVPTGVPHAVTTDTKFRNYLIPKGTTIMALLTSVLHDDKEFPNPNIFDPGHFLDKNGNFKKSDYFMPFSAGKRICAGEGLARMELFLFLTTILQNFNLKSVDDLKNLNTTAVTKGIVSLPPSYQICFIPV

Cytochrome P450 2C19 [5] = biological target: T1, Cytochrome P450 2C19; experiment: Activity of human CYP2C19 expressed in microsomes isolated from baculovirus infected insect cell assessed as enzyme-mediated 3-(4-((6-methoxy-1-methyl-1H-benzo[d]imidazol-2-yl)methoxy)phenyl)-2-(methylthio)propanamide formation at 20 uM after 2 hrs by radio-HPLC/LC-MS/MS analysis in presence of NADPH-generating system/SAM; assay type: ADME
[6] = biological target: T5, UDP-glucuronosyltransferase 1A4 (Homo sapiens, UniProt P22310); experiment: Activity of human UGT1A4 expressed in microsomes isolated from baculovirus infected insect cell assessed as enzyme-mediated (2S,3S,4S,5R,6R)-6-((1-carboxy-2-(4-((6-methoxy-1-methyl-1H-benzo[d]imidazol-2-yl)methoxy)phenyl)ethylthio)carbonylamino)-3,4,5-trihydroxytetrahydro-2H-pyran-2-carboxylic acid formation at 20 uM after 4 hrs by radio-HPLC/LC-MS/MS analysis in presence of UDPGA; assay type: ADME
T5 sequence (P22310 whole entry): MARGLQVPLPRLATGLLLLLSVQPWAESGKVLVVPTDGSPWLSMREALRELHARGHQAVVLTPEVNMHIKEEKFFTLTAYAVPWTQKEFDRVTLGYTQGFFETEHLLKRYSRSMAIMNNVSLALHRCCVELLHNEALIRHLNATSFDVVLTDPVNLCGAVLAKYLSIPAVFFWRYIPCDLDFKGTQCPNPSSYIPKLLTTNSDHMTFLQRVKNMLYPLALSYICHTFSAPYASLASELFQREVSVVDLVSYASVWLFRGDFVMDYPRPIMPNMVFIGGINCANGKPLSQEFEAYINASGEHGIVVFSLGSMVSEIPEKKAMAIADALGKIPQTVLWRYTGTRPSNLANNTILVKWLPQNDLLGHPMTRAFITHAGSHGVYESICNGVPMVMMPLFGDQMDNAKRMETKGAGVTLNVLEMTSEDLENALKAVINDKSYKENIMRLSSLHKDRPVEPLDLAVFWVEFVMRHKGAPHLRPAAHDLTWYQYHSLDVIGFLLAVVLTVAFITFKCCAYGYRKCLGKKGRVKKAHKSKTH

Cytochrome P450 3A4 [7] = biological target: T3, Cytochrome P450 3A4; experiment: Activity of human CYP3A4 expressed in microsomes isolated from baculovirus infected insect cell assessed as enzyme-mediated 2-((4-((2,4-dioxothiazolidin-5-yl)methyl)phenoxy)methyl)-1-methyl-1H-benzo[d]imidazol-6-yl hydrogen sulfate formation at 20 uM after 2 hrs by radio-HPLC/LC-MS/MS analysis; assay type: ADME; method in brief: as §1
Cytochrome P450 2C19 [8] = biological target: T1, Cytochrome P450 2C19; experiment: as §2, with “CYP2C19” for “CYP2C8”; assay type: ADME
[9] = Drug metabolism in cynomolgus monkey liver microsomes assessed as formation of 2-mercapto-3-(4-((6-methoxy-1-methyl-1H-benzo[d]imidazol-2-yl)methoxy)phenyl)propanamide at 20 uM after 2 hrs by radio-HPLC/LC-MS/MS analysis in presence of NADPH-generating system and NADPH-generating system/SAM; assay type: ADME, Macaca fascicularis
Liver microsome = experiment: Drug metabolism in Sprague-Dawley rat liver microsomes assessed as formation of (2S,3S,4S,5R,6R)-3,4,5-trihydroxy-6-(5-(4-((6-methoxy-1-methyl-1H-benzo[d]imidazol-2-yl)methoxy)benzyl)-2,4-dioxothiazolidin-3-yl)tetrahydro-2H-pyran-2-carboxylic acid at 20 uM after 4 hrs by radio-HPLC/LC-MS/MS analysis in presence of UDPGA and UDPGA/SAM; assay type: ADME

T1 sequence (P33261 whole entry): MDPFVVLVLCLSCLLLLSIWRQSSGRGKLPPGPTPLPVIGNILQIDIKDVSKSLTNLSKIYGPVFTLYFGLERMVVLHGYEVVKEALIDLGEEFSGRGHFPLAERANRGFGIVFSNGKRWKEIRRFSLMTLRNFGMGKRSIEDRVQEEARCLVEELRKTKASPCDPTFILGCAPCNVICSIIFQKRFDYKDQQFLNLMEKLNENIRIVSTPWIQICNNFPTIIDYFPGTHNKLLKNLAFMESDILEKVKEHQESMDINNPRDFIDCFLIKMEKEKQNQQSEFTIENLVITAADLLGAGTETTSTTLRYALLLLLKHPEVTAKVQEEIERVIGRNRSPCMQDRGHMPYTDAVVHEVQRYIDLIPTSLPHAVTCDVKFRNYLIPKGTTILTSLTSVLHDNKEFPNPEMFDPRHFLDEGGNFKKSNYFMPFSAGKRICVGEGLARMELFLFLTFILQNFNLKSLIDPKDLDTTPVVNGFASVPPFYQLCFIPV
T3 sequence (P08684 whole entry): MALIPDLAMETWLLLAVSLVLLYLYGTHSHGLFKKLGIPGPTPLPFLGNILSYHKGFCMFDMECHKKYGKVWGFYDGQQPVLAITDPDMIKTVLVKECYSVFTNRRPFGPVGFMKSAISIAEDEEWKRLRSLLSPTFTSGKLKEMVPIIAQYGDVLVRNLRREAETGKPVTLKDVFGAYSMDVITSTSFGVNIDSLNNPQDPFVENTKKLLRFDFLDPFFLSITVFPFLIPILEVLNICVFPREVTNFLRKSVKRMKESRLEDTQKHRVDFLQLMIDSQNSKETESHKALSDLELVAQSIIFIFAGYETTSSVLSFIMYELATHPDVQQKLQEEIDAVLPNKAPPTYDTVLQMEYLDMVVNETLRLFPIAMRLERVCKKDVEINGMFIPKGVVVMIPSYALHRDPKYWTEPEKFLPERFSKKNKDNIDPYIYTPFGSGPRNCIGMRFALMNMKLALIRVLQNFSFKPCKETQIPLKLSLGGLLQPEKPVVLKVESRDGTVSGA

Drug metabolism (Cytochrome P450 2C19 [1]): metabolite_not_detected
Drug metabolism [2]: metabolite_not_detected
Drug metabolism (Cytochrome P450 3A4 [3]): metabolite_detected
Drug metabolism [4]: metabolite_detected
Drug metabolism (Cytochrome P450 2C8): metabolite_not_detected
Drug metabolism (Cytochrome P450 2C19 [5]): metabolite_not_detected
Drug metabolism [6]: metabolite_not_detected
Drug metabolism (Cytochrome P450 3A4 [7]): metabolite_not_detected
Drug metabolism (Cytochrome P450 2C19 [8]): metabolite_not_detected
Drug metabolism [9]: metabolite_detected
Drug metabolism (Liver microsome): metabolite_detected
SMILES: COc1ccc2nc(COc3ccc(C[14CH]4SC(=O)NC4=O)cc3)n(C)c2c1.Cl (racemic)
